# Columns and labels:
# Assay type in all cases: functional
# SNB-19 [1] = experiment: Anticancer activity against human SNB19 cells assessed as cell growth at 10 uM after 48 hrs by sulforhodamine B assay relative to control; conditions: SNB-19, 48 h, read-out: Activity
# Method in brief: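 Single-dose NCI-60 panel screen: compound added at 10 µM and the culture incubated 48 h. The end point was read by protein staining with sulforhodamine B. The value is percent growth of treated cells relative to untreated control cells, reported as a mean graph across the panel.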
# NCI/ADR-RES = experiment: Growth inhibition of human NCI/ADR-RES cells incubated for 48 hrs by sulforhodamine B assay
# Method in brief: (§1)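 NCI-60 five-dose screen at 0.01, 0.1, 1, 10 and 100 µM, 48 h incubation, sulforhodamine B end point. GI50 (50% decrease in net growth), TGI (total growth inhibition) and LC50 (net 50% loss of initial cells) taken from log concentration versus % growth inhibition curves.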
# NCI-H522 = experiment: Growth inhibition of human NCI-H522 cells incubated for 48 hrs by sulforhodamine B assay; conditions: NCI-H522, 48 h; method in brief: as §1
# OVCAR-3 = experiment: Growth inhibition of human OVCAR3 cells incubated for 48 hrs by sulforhodamine B assay; conditions: OVCAR-3, 48 h; method in brief: as §1
# SN12C = experiment: Growth inhibition of human SN12C cells incubated for 48 hrs by sulforhodamine B assay
# Method in brief: (§2)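 NCI 60 human tumour cell line panel, five-dose study at 0.01, 0.1, 1, 10 and 100 µM, 48 h incubation. Sulforhodamine B protein-binding dye end point. GI50 (50% decrease in net cell growth), TGI (total growth inhibition) and LC50 (net 50% loss of initial cells) read from log concentration versus % growth inhibition curves.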
# SK-MEL-28 = experiment: Growth inhibition of human SK-MEL-28 cells incubated for 48 hrs by sulforhodamine B assay; conditions: SK-MEL-28, 48 h; method in brief: as §2
# NCI-H322M = experiment: Growth inhibition of human NCI-H322M cells incubated for 48 hrs by sulforhodamine B assay; method in brief: as §1
# MDA-MB-468 = experiment: Growth inhibition of human MDA-MB-468 cells incubated for 48 hrs by sulforhodamine B assay; conditions: MDA-MB-468, 48 h; method in brief: as §1
# MDA-MB-231 = experiment: Growth inhibition of human MDA-MB-231 cells incubated for 48 hrs by sulforhodamine B assay; conditions: MDA-MB-231, 48 h; method in brief: as §1
# IGROV-1 = experiment: Growth inhibition of human IGROV1 cells incubated for 48 hrs by sulforhodamine B assay; conditions: IGROV-1, 48 h; method in brief: as §1
# EKVX = experiment: Growth inhibition of human EKVX cells incubated for 48 hrs by sulforhodamine B assay; method in brief: as §1
# HCT-15 = experiment: Growth inhibition of human HCT15 cells incubated for 48 hrs by sulforhodamine B assay; conditions: HCT-15, 48 h; method in brief: as §1
# SK-OV-3 = experiment: Growth inhibition of human SKOV3 cells incubated for 48 hrs by sulforhodamine B assay; conditions: SK-OV-3, 48 h; method in brief: as §2
# HCC 2998 = experiment: Growth inhibition of human HCC2998 cells incubated for 48 hrs by sulforhodamine B assay; conditions: HCC 2998, 48 h; method in brief: as §1
# UO-31 = experiment: Growth inhibition of human UO31 cells incubated for 48 hrs by sulforhodamine B assay; conditions: UO-31, 48 h; method in brief: as §2
# A549 = experiment: Growth inhibition of human A549/ATCC cells incubated for 48 hrs by sulforhodamine B assay; conditions: A549, 48 h; method in brief: as §1
# DU-145 = experiment: Growth inhibition of human DU145 cells incubated for 48 hrs by sulforhodamine B assay; conditions: DU-145, 48 h; method in brief: as §1
# SNB-19 [2] = experiment: Growth inhibition of human SNB19 cells incubated for 48 hrs by sulforhodamine B assay; conditions: SNB-19, 48 h; method in brief: as §2
# NCI-H23 = experiment: Growth inhibition of human NCI-H23 cells incubated for 48 hrs by sulforhodamine B assay; conditions: NCI-H23, 48 h; method in brief: as §1
# LOX IMVI = experiment: Growth inhibition of human LOXIMVI cells incubated for 48 hrs by sulforhodamine B assay; method in brief: as §1
# RPMI-8226 = experiment: Growth inhibition of human RPMI8226 cells incubated for 48 hrs by sulforhodamine B assay; conditions: RPMI-8226, 48 h; method in brief: as §2
# UACC-62 = experiment: Growth inhibition of human UACC62 cells incubated for 48 hrs by sulforhodamine B assay; conditions: UACC-62, 48 h; method in brief: as §2
# 786-0 = experiment: Growth inhibition of human 786-0 cells incubated for 48 hrs by sulforhodamine B assay; conditions: 786-0, 48 h; method in brief: as §1
# HL-60(TB) = experiment: Growth inhibition of human HL-60(TB) cells incubated for 48 hrs by sulforhodamine B assay; conditions: HL-60, 48 h
# Method in brief: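 NCI-60 five-dose screen at 0.01, 0.1, 1, 10 and 100 µM for 48 h, sulforhodamine B read-out. GI50 taken from log concentration versus % growth inhibition curves as the concentration giving 50% decrease in net cell growth.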
# MCF7 = experiment: Growth inhibition of human MCF7 cells incubated for 48 hrs by sulforhodamine B assay; conditions: MCF7, 48 h; method in brief: as §1
# OVCAR-8 = experiment: Growth inhibition of human OVCAR8 cells incubated for 48 hrs by sulforhodamine B assay; conditions: OVCAR-8, 48 h; method in brief: as §1
# SF-539 = experiment: Growth inhibition of human SF539 cells incubated for 48 hrs by sulforhodamine B assay; conditions: SF-539, 48 h; method in brief: as §2
# [3] = read-out: LC50 (the source's name)
smiles,measurement,setting,value
C=C1CC[C@@H]2[C@](C)(COC(C)=O)[C@H](OC(C)=O)CC[C@@]2(C)[C@H]1CC(Nc1ccc(S(=O)(=O)Nc2nc(C)cc(C)n2)cc1)C1=CCOC1=O (stereo partly drawn),growth at 10 µM,SNB-19 [1],100%
C=C1CC[C@@H]2[C@](C)(COC(C)=O)[C@H](OC(C)=O)CC[C@@]2(C)[C@H]1CC(Nc1ccc(S(=O)(=O)Nc2cc(C)on2)cc1)C1=CCOC1=O (stereo partly drawn),GI50,NCI/ADR-RES,2.41 µM
same,LC50 (concentration giving net 50% loss of initial cells),NCI/ADR-RES,> 100 µM
same,TGI,NCI/ADR-RES,12 µM
same,GI50,NCI-H522,1.04 µM
same,TGI,NCI-H522,2.42 µM
same,CC50,NCI-H522; [3],5.61 µM
same,GI50,OVCAR-3,1.66 µM
same,TGI,OVCAR-3,3.09 µM
same,CC50,OVCAR-3; [3],5.75 µM
same,GI50,SN12C,1.73 µM
same,TGI,SN12C,4.52 µM
same,CC50,SN12C; [3],20.7 µM
same,GI50,SK-MEL-28,2.02 µM
same,LC50 (50% net cell kill),SK-MEL-28,9.2 µM
same,TGI,SK-MEL-28,4.31 µM
same,GI50,NCI-H322M,4.68 µM
same,TGI,NCI-H322M,16.1 µM
same,CC50,NCI-H322M; [3],44.6 µM
same,GI50,MDA-MB-468,1.49 µM
same,TGI,MDA-MB-468,3.29 µM
same,CC50,MDA-MB-468; [3],7.27 µM
same,GI50,MDA-MB-231,2.22 µM
same,LC50 (concentration giving net 50% loss of initial cells),MDA-MB-231,17.1 µM
same,TGI,MDA-MB-231,5.11 µM
same,GI50,IGROV-1,2.36 µM
same,TGI,IGROV-1,6.51 µM
same,CC50,IGROV-1; [3],76.2 µM
same,GI50,EKVX,11 µM
same,TGI,EKVX,25.9 µM
same,CC50,EKVX; [3],60.8 µM
same,GI50,HCT-15,1.5 µM
same,TGI,HCT-15,3.83 µM
same,CC50,HCT-15; [3],9.74 µM
same,GI50,SK-OV-3,11 µM
same,TGI,SK-OV-3,23.1 µM
same,CC50,SK-OV-3; [3],48.6 µM
same,GI50,HCC 2998,2.14 µM
same,TGI,HCC 2998,4.05 µM
same,CC50,HCC 2998; [3],7.64 µM
same,GI50,UO-31,1.69 µM
same,LC50 (concentration giving net 50% loss of initial cells),UO-31,7.33 µM
same,TGI,UO-31,3.52 µM
same,GI50,A549,4.75 µM
same,TGI,A549,15.4 µM
same,CC50,A549; [3],42.2 µM
same,GI50,DU-145,2.43 µM
same,TGI,DU-145,6.53 µM
same,CC50,DU-145; [3],23 µM
same,GI50,SNB-19 [2],3.12 µM
same,TGI,SNB-19 [2],12.2 µM
same,CC50,SNB-19 [2]; [3],46.4 µM
same,GI50,NCI-H23,2.31 µM
same,TGI,NCI-H23,5.9 µM
same,CC50,NCI-H23; [3],31.4 µM
same,GI50,LOX IMVI,1.18 µM
same,TGI,LOX IMVI,2.54 µM
same,CC50,LOX IMVI; [3],5.46 µM
same,GI50,RPMI-8226,1.54 µM
same,TGI,RPMI-8226,5.42 µM
same,CC50,RPMI-8226; [3],> 100 µM
same,GI50,UACC-62,2.13 µM
same,TGI,UACC-62,7.06 µM
same,CC50,UACC-62; [3],30.5 µM
same,GI50,786-0,1.96 µM
same,LC50 (concentration giving net 50% loss of initial cells),786-0,6.82 µM
same,TGI,786-0,3.66 µM
same,GI50,HL-60(TB),1.39 µM
same,TGI,HL-60(TB),3.69 µM
same,CC50,HL-60(TB); [3],9.82 µM
same,GI50,MCF7,0.59 µM
same,TGI,MCF7,2.76 µM
same,GI50,OVCAR-8,1.88 µM
same,TGI,OVCAR-8,4.3 µM
same,CC50,OVCAR-8; [3],9.83 µM
same,GI50,SF-539,1.59 µM
same,TGI,SF-539,3.06 µM
same,CC50,SF-539; [3],5.89 µM
